# Paper PMC2880883 (Biochemical pharmacology, 2010)
# Entries after “also recorded” stand apart in the source; their conditions may differ. Where two headings read alike, the source gives them in different places.
# Assays:
# [1] = tested on: non-transfected HL-1 cells; experiment: LDH assay, protection from H2O2-induced cell death, untransfected cells; conditions: for Protection against H2O2-induced cytotoxicity in non-transfected HL-1 cells: 750 μM H2O2, LDH assay
# [2] = tested on: A3AR-transfected HL-1 cells; experiment: LDH assay, protection from H2O2-induced cell death, hA3AR-transfected cells; type: cell-based, mouse; conditions: for Protection against H2O2-induced cytotoxicity in A3AR-transfected HL-1 cells: 750 μM H2O2; for IC50: HL-1, read-out: Protection from cell death induced by H2O2, transfected cells, IC50; for EC50: read-out: Protection of A3 AR-transfected cells against H2O2, EC50 (lactate dehydrogenase release)
# hA3AR [3] = target: T1, hA3AR (Homo sapiens, UniProt P0DMS8); experiment: cAMP assay, inhibition of forskolin-stimulated cAMP, CHO cells; type: cell-based
# T1 sequence (P0DMS8 1-318): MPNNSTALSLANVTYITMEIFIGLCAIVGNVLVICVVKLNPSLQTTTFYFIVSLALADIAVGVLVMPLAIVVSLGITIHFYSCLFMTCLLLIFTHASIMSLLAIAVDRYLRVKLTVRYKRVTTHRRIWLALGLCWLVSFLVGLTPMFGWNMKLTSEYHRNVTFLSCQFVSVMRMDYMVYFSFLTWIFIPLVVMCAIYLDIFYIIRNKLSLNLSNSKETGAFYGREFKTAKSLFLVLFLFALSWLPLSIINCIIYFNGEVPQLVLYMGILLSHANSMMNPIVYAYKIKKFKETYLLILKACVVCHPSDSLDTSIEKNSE
# How it was run: (§1)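 Stably transfected CHO cells (A1, A2A or A3AR) were seeded overnight at 37 °C, then given DMEM with 50 mM HEPES, 10 μM rolipram, 3 U/ml adenosine deaminase and rising test compound, for 30 min at 37 °C. For A1/A3, 10 μM forskolin was added for 15 min more; A2A plates were incubated 45 min. Cells were lysed in 0.1 M HCl; cAMP by immunoassay at 405 nm.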
# hA2AAR [4] = target: T2, hA2AAR (Homo sapiens, UniProt P29274); experiment: cAMP assay, stimulation of cAMP, CHO cells; type: cell-based
# T2 sequence (P29274 whole entry): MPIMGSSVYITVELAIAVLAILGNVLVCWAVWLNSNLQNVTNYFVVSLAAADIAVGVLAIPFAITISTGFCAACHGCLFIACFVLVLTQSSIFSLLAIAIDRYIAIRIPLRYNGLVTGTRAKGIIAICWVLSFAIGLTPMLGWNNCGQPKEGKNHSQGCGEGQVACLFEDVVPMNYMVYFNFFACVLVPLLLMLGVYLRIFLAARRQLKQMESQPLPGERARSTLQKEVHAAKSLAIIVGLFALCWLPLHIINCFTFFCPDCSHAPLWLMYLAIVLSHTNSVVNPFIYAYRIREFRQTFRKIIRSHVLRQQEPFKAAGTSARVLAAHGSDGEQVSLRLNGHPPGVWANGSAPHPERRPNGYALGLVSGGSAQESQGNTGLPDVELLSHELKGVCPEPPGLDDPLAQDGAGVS
# How it was run: as §1
# hA2AAR [5] = target: T2, hA2AAR; conditions: read-out: Binding, Ki, A2A; [3H]CGS21680; previously reported; cited from earlier work
# hA3AR [6] = target: T1, hA3AR; conditions: read-out: Binding, Ki, A3; [125I]AB-MECA; previously reported; cited from earlier work
# hA1AR [7] = target: T3, hA1AR (Homo sapiens, UniProt P30542); experiment: cAMP assay, inhibition of forskolin-stimulated cAMP, CHO cells; type: cell-based
# T3 sequence (P30542 1-326): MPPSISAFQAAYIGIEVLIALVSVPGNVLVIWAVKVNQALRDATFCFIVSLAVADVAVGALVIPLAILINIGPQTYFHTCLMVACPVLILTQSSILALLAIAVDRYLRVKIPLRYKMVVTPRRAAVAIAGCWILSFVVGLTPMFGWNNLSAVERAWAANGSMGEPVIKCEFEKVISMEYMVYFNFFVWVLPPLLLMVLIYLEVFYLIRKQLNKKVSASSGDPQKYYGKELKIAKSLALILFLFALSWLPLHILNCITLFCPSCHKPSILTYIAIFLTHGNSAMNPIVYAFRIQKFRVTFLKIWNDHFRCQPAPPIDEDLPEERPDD
# How it was run: as §1
# hA1AR [8] = target: T3, hA1AR; conditions: read-out: Binding, Ki, A1; [3H]CCPA; previously reported; cited from earlier work
# [9] = tested on: A3AR-transfected HL-1 cells; experiment: Luminescent caspase 3/7 assay of H2O2-induced apoptosis; type: cell-based, mouse; conditions: dendrimer 10 μM 1 h before 400 μM H2O2, 3 h
# How it was run: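 HL-1 cells transfected with hA3AR were seeded at 30,000 cells/well and incubated overnight at 37 °C, then switched to DMEM with Ca/Mg. Dendrimer (10 μM) was added 1 h before H2O2 (400 μM) and kept throughout, with 3 h at 37 °C. An equal volume of Caspase-Glo 3/7 reagent was added for 90 min at room temperature before reading luminescence. Three independent experiments in triplicate, mean ± SD.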
# hA1AR [10] = target: T3, hA1AR; experiment: Radioligand membrane binding, [3H]CCPA, stably transfected CHO cells; conditions: read-out: Binding, Ki app, A1, dendrimer concentration, mean ± SEM, n = 3
# hA3AR [11] = target: T1, hA3AR; experiment: Radioligand membrane binding, [125I]AB-MECA, stably transfected CHO cells
# hA2AAR [12] = target: T2, hA2AAR; experiment: Radioligand membrane binding, [3H]CGS21680, stably transfected HEK cells; conditions: read-out: Binding, Ki app, A2A, dendrimer concentration, mean ± SEM, n = 3
molecule,measurement,setting,value
"OC[C@H]1O[C@@H](n2cnc3c(NC4CCCC4)nc(Cl)nc32)[C@H](O)[C@@H]1O [CCPA, 2-Chloro-N^6-cyclopentyladenosine]",Protection against H2O2-induced cytotoxicity in non-transfected HL-1 cells,[1],did not protect
"CCNC(=O)[C@H]1O[C@@H](n2cnc3c(N)nc(NCCc4ccc(CCC(=O)O)cc4)nc32)[C@H](O)[C@@H]1O [CGS21680, 2-[p-(2-carboxyethyl)phenylethyl-amino]-5′-N-ethylcarboxamidoadenosine]",Protection against H2O2-induced cytotoxicity in non-transfected HL-1 cells,[1],protected; also recorded: protective
same,IC50,"[1]; Mus musculus, HL-1, read-out: Protection from cell death induced by H2O2, untransfected cells, IC50",7100 ± 2400 nM
"CNC(=O)[C@H]1O[C@@H](n2cnc3c(NCc4cccc(I)c4)nc(Cl)nc32)[C@H](O)[C@@H]1O [Cl-IB-MECA, 2-chloro-N^6-(3-iodobenzyl)-5′-N-methylcarboxamidoadenosine]",Protection against H2O2-induced cytotoxicity in A3AR-transfected HL-1 cells,[2]; LDH assay,revealed protection
same,IC50,[2]; Mus musculus,7900 ± 2300 nM
same,Protection against H2O2-induced cytotoxicity in non-transfected HL-1 cells,[1],neither IB-MECA nor Cl-IB-MECA gave protection
"CNC(=O)[C@H]1O[C@@H](n2cnc3c(NCc4cccc(I)c4)ncnc32)[C@H](O)[C@@H]1O [IB-MECA, N^6-(3-iodobenzyl)-5′-N-methylcarboxamidoadenosine]",Protection against H2O2-induced cytotoxicity in A3AR-transfected HL-1 cells,[2]; LDH assay,revealed protection
same,EC50,"[2]; Mus musculus, HL-1, 4 h",3800 nM
same,IC50,[2]; Mus musculus,3800 ± 1400 nM
same,Protection against H2O2-induced cytotoxicity in non-transfected HL-1 cells,[1],neither IB-MECA nor Cl-IB-MECA gave protection
CCOC(=O)C1=C(C)NC(c2ccccc2)=C(C(=O)OCc2ccccc2)C1C#Cc1ccccc1 (stereo not drawn) [MRS1191],Effect of A3 antagonist on protection afforded by IB-MECA from H2O2-induced cell death,"[2]; MRS1191 10 μM 1 h before IB-MECA 30 μM, 750 μM H2O2, 4 h, transfected HL-1 cells",prevented the protection
"CCNC(=O)[C@H]1O[C@@H](n2cnc3c(N)ncnc32)[C@H](O)[C@@H]1O [NECA, 5′-N-ethylcarboxamidoadenosine]",EC50,"[2]; 750 μM H2O2, 4 h",3900 nM
same,Protection against H2O2-induced cytotoxicity in non-transfected HL-1 cells,[1],protected; also recorded: protective
N-(2-Aminoethyl)-ADAC [compound 4],"Agonist efficacy in cAMP assay, A3AR (inhibition)",hA3AR [3],potent full agonist
same,"Agonist efficacy in cAMP assay, A2AAR (stimulation)",hA2AAR [4],potent full agonist
same,Ki,hA2AAR [5],300 ± 20 nM
same,Ki,hA3AR [6],9.5 ± 2 nM
same,"Agonist efficacy in cAMP assay, A1AR (inhibition)",hA1AR [7],potent full agonist
same,Ki,hA1AR [8],43 ± 5 nM
PAMAMG5.5-1(AF488-ED) [compound 7],Activity in assay of A3AR-mediated cAMP inhibition at 10 μM,hA3AR [3]; 10 μM,inactive
same,Effect on H2O2-induced apoptosis (caspase 3/7 luminescence),[9],did not significantly decrease; also recorded: not by 7
PAMAMG5.5-1(AF488-ED)-60(N-(2-aminoethyl)-ADAC) [compound 8],Selectivity in assay of adenylate cyclase inhibition / AR activation,hA3AR [3]; versus A1 and A2AARs,nonselective; also recorded: nonselectively
same,Effect on H2O2-induced apoptosis (caspase 3/7 luminescence),[9],significantly decreased; also recorded: significant protection
same,Protection against H2O2-induced cytotoxicity in A3AR-transfected HL-1 cells,[2]; LDH assay,highly potent
same,IC50 value less than those of monomeric A3AR agonists IB-MECA and Cl-IB-MECA,"[2]; A3AR-transfected HL-1 cells, LDH assay",100- to 200 fold
same,Ki,hA1AR [10],140 ± 65 nM
same,Protection against H2O2-induced cytotoxicity in non-transfected HL-1 cells,[1],did not show cytoprotection
same,Ki,"hA3AR [11]; read-out: Binding, Ki app, A3, [125I]AB-MECA, dendrimer concentration, mean ± SEM, n = 3",15 ± 4 nM
same,Selectivity for the A3AR in binding,hA3AR [11]; versus A1 and A2AARs,only slightly selective
same,Ki,hA2AAR [12],80 ± 17 nM
